A selection follows.
Apaf1 activ – human Apaf-1 activation; 330,000 compounds, 0.31% hits; AID 489031; Apaf-1 apoptosome caspase-3 activation, DEVD-Rh110 fluorescence; active compounds read low; activity change, negative = activation, % at 20 µM;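 active = activity change at or below -40% at 20 µM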
Target sequence (O14727 whole entry, looked up): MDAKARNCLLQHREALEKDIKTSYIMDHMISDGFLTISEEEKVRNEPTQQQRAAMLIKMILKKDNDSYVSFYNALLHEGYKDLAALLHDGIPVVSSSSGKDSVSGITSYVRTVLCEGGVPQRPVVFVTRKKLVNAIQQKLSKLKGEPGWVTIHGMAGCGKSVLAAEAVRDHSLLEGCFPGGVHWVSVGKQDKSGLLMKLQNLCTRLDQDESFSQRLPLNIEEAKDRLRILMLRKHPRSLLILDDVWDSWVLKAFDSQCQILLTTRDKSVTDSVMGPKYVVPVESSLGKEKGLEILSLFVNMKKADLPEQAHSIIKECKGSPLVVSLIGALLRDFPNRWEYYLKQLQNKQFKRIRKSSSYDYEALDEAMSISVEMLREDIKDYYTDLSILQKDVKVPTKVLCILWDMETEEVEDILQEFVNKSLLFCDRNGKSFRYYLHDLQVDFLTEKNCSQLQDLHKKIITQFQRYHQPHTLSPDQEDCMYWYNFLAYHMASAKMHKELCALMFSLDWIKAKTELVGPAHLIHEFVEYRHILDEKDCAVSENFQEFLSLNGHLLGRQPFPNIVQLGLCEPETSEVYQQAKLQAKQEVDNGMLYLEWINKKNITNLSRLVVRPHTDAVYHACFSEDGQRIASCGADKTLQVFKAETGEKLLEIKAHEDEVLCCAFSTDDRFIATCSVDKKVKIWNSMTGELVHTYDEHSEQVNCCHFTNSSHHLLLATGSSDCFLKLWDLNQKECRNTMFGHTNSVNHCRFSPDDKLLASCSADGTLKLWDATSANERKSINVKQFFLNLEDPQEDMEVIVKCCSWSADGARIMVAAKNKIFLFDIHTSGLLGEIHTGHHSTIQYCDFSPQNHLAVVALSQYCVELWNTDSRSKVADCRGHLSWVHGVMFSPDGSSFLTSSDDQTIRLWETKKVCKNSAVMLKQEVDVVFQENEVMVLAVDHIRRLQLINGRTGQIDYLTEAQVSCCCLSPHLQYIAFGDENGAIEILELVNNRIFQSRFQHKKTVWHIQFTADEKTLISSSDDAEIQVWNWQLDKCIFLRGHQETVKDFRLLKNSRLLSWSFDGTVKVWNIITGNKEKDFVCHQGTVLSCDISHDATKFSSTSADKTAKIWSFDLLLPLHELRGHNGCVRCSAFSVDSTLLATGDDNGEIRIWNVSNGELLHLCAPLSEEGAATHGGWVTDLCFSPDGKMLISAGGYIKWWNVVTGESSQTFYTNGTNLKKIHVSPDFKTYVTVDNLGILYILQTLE
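System: Reconstituted apoptosome of Apaf-1, cytochrome c, caspase-9, procaspase-3 | Reagent: dATP, cytochrome c, and (Z-DEVD)2-Rh110 caspase-3 substrate | Times: 30 min compound preincubation and 50 min reaction, both room temperature | Detection: Caspase-3-released Rh110 fluorescence, 540 nm emission, 480 nm excitation | Measure: Caspase-3 activity via Apaf-1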
Rh110 act interf – Rh110 signal interference in Apaf-1 activator counter-screen; shares compounds with Apaf1 activ; Rh110 fluorescence interference, quenched caspase reaction, Ex480/Em540; fluorescence interference (activity change), % at 20 µM, hits read low; 980 tested, under 10 active; AID 504616;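 active = mean activity change at or below -40% when tested at 20 µM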
Apaf-1 act conf2 – Apaf-1 (human) activation, single-dose confirmed | shares compounds with Apaf1 activ | reconstituted apoptosome caspase-3 activity, DEVD-Rh110 fluorescence; active compounds read low | activity change, negative = activation, % at 20 µM | 980 compounds, 5% hits;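 active = mean activity change at or below -40%, meaning activation of 40% or more, at 20 µM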
* marks the source's active call; other numbers are inactive results; . = no result given; + = active, no number.

SMILES	Apaf1 activ	Rh110 act interf	Apaf-1 act conf2
CNC[C@H]1Oc2ccc(NC(=O)Nc3ccc(OC)cc3)cc2C(=O)N([C@@H](C)CO)C[C@H]1C	45	.	.
COc1ccc(NC(=S)Nc2cccc3cnccc23)cc1	95	.	.
COc1ccc(OCc2nnc(SCC(=O)NC3CC3)n2C)cc1	-96*	-3	8
CCOC(=O)C(NC(=O)c1ccccc1Cl)(Nc1ccc(C(F)(F)F)cc1)C(F)(F)F (centres undefined)	-406*	5	9
COc1ccc(S(=O)(=O)NCc2ccc3c(c2)cc(C)n3C)cc1	51	.	.
CC[C@H](C)Cc1cn([C@@H](CCCN=C(NC(=O)OC(C)(C)C)NC(=O)OC(C)(C)C)C(=O)NCCCCCCCCCCC(=O)N2CCN(C(=O)OC(C)(C)C)CC2)nn1	57	.	.
Nc1ccc2nc(-c3ccccc3)c(-c3ccccc3)nc2c1	65	.	.
c1ccc2c(c1)CC/C2=N/Nc1nc2ccccc2[nH]1	57	.	.
O=[N+]([O-])c1cccc(C2(O)COc3ccccc3O2)c1 (centres undefined)	-83*	5	11
CCC[C@@H](CN1CCC[C@H]1CN1C(N)=NC[C@H]1CC(C)C)N1C[C@@H]([C@H](C)CC)N(CCc2ccc(Cl)c(Cl)c2)C1=N	64	.	.
O=C(/C=C/c1ccc(-c2ccccc2[N+](=O)[O-])o1)c1ccc(Br)cc1	49	.	.
COc1ccc2cc(C(c3nnnn3C3CCCC3)N3CCc4ccccc4C3)c(=O)[nH]c2c1 (centres undefined)	72	.	.
CCOc1cccc2sc(N(CCCN(C)C)C(=O)c3ccc(S(=O)(=O)N4CCc5ccccc5C4)cc3)nc12	62	.	.
Cc1cc(C)n2nc(N)c(N=Nc3ccccc3)c2n1	-4	.	.
CN(CC(=O)Nc1ccc(F)cc1)C(=O)C1CC(=O)N(Cc2ccccc2)C1 (centres undefined)	44	.	.
C=C(C)C(=O)Nc1ccc(OC(F)(F)C(F)F)c(NC(=O)C(=C)C)c1	-85*	4	-21
C/C(=N\NC(=O)c1ccccc1)c1ccc(NC(=O)c2cccs2)cc1	-143*	-3	10
COc1ccc(CCNc2nc(-c3ccc(F)cc3)c(CC(=O)O)s2)cc1OC	-162*	10	19
CCN1CCN(Cc2ccc(NC(=O)c3cc(NC(=O)c4cncc(-c5ccc(C#N)cc5)c4)cc(OC)c3)cc2C(F)(F)F)CC1	54	.	.
O=C(NNc1cc(N2CCOCC2)nc(N2CCOCC2)n1)c1ccc([N+](=O)[O-])cc1	97	.	.
CSc1ncccc1C(=O)NCCc1ccc(Cl)cc1	-99*	-2	9
O=C(Cn1nnc(-c2ccccc2)n1)N/N=C/c1cc([N+](=O)[O-])ccc1O	-57*	-1	21
Cc1cccc(NC(=O)NCc2ccc3c(c2)cc(C)n3C)c1	54	.	.
O=C(CSc1cn[nH]n1)Nc1nc2ccccc2s1	-285*	-2	11
CCN(c1ccccc1)S(=O)(=O)c1ccc(Cl)c(NC(=O)Nc2ccc(Cl)cc2C#N)c1	40	.	.
SMILES	Apaf1 activ	Rh110 act interf	Apaf-1 act conf2
O=C(c1ccc(-c2ccccc2Cl)o1)N1CCCC(C(F)(F)F)C1 (centres undefined)	41	.	.
COc1ccccc1C1Nc2cccc3cccc(c23)N1	51	.	.
O=C(O)C1CCCN(S(=O)(=O)c2ccc(-c3ccc(=O)[nH]n3)s2)C1 (centres undefined)	-350*	-5	10
Cc1cccc(S(=O)(=O)C(C#N)c2nc3ccccc3nc2N2CCCC2)c1 (centres undefined)	55	.	.
COc1ccc(-c2cc(=O)n(CCC#N)[nH]2)cc1	94	.	.
CCOC(=O)N1CCC(NC(=O)CCC(=O)N2CCOc3ccccc32)CC1	-305*	4	8
Cc1ccsc1C=Nc1ccc(O)cc1	94	.	.
COC(=O)CCC(=O)N1CN2CN(C(=O)CCC(=O)OC)CC([N+](=O)[O-])(C2)C1	-152*	2	7
OC(CN1CCN(c2ccccc2)CC1)c1ccc2c(c1)CCN2 (centres undefined)	-460*	18	14
CC(C)Cn1c(N)c(C(=O)NCC2CCCO2)c2nc3ccccc3nc21 (centres undefined)	65	.	.
CCOc1ccc(S(=O)(=O)N(CC(=O)N2CCc3ccccc32)Cc2ccco2)cc1	-307*	8	11
COc1cc(OC)c2c(-c3ccccc3)cc(=O)oc2c1C(CCN1CCOCC1)c1ccc(N(C)C)cc1 (centres undefined)	52	.	.
CCCCNc1c(-c2ccc(OC)c(SC(C)CC)c2)nc2cc(C)ccn12 (centres undefined)	49	.	.
CC1(C)CNc2cc(N)ccc2S1	50	.	.
COc1ccc2[nH]c(=O)c(CNc3ccccc3OC)cc2c1	51	.	.
CC1CC(=O)c2c(cc3c(-c4c(O)cc(O)c5c(O)c6c(cc45)OC(C)CC6=O)c(O)cc(O)c3c2O)O1 (centres undefined)	62	.	.
CC1=NN(c2ccc(C)cc2C)C(=O)C1C(c1ccccc1O)C1C(=O)N(c2ccc(C)cc2C)N=C1C (centres undefined)	97	.	.
Cc1ccc(S(=O)(=O)N(C)c2ccccc2C(=O)NC2CCCC2)cc1	-59*	4	14
C#CCOCCOCCOCCNc1nc(N2CCN(C(=O)CCCCCCCCCCNC(=O)Cn3cc(CCCCCN)nn3)CC2)nc(N2CCN(C(=O)CCCCCCCCCCNC(=O)[C@@H]([C@H](C)O)n3cc(C)nn3)CC2)n1	49	.	.
Cc1ccn2c(NC3CCCCC3)c(-c3cccc(SC4CCCCC4)c3)nc2c1	40	.	.
CC(C)c1c(Cl)c(O)c(-c2ccccc2)c(=O)n1-c1ccc(F)cc1	-40*	-6	12
COc1cccc2c(=O)c3cccc(N)c3[nH]c12	70	.	.
COc1ccc(NC2=C(NCCO)C(=O)c3ccccc3C2=O)cc1	70	.	.
COc1ccc(-n2c3nc4ccccc4nc3c3c(=N)oc(C)nc32)cc1	96	.	.
CCC(C)(C(=O)NC1CCCC1)N(C(=O)c1ccccn1)c1ccc(C)cc1 (centres undefined)	-78*	6	14
SMILES	Apaf1 activ	Rh110 act interf	Apaf-1 act conf2
C#CCOCCOCCOCCNc1nc(N2CCN(C(=O)CCCCCCCCCCNC(=O)[C@@H](CCSC)n3cc(CCO)nn3)CC2)nc(N2CCN(C(=O)CCCCCCCCCCNC(=O)[C@H](CCC(=O)O)n3cc(CCCCCN)nn3)CC2)n1	62	.	.
C[C@H](NC(=O)c1ccc(C(C)(C)C)cc1)C(=O)N1CCN(C/C=C/c2ccccc2)CC1	43	.	.
CC(C)(C)c1cc(C(=O)N/N=C/c2ccc(-c3ccccc3[N+](=O)[O-])o2)n[nH]1	42	.	.
COc1ccc2nc(C)cc(N/N=C/c3ccccc3)c2c1	50	.	.
CC(=O)c1ccc(NC(=S)Nc2cccc3cnccc23)cc1	96	.	.
COc1ccc(OCC(NS(=O)(=O)c2ccc(-n3cnnn3)cc2)C(C)C)cc1 (centres undefined)	-424*	13	6
COc1cc(OC)cc(-c2sc3ccc(OC)cc3c2-c2ccc(OCCN3CCCCC3)cc2)c1	60	.	.
CCOC(=O)N1CCC(NC(=O)CN2C(=O)CSc3ncccc32)CC1	63	.	.
Fc1ccc(-[n+]2nc(Nc3ccccc3)sc2-c2c3ccccc3cc3ccccc23)cc1	42	.	.
CN1Cc2c(N3CCOCC3)nc3sc(C(=O)c4ccc(Br)cc4)c(N)c3c2CC1(C)C	56	.	.

Screening results deposited in PubChem by Sanford-Burnham Center for Chemical Genomics.
